Assay results published in ChEMBL document CHEMBL1123382, “Potential tumor- or organ-imaging agents. 27. Polyiodinated 1,3-disubstituted and 1,2,3-trisubstituted triacylglycerols” (J Med Chem, 1986).
Several values for one entry are separate records, joined by “and”; a condition that tells them apart may be missing. Equal entries are not always repeated.

Assays:
Rattus norvegicus [1] = test: Biodistribution in Rat lung after 30 minutes of iv administration; type: ADME, organism-based; conditions: in vivo, 0.5 h
In short: (§1)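 125I-labeled compound solubilized in normal saline with Tween-20 and given iv to rats, about 5-30 μCi (9-83 μg) per animal. Three to five rats per time point. Rats killed by exsanguination under ether anesthesia at 5 min, 30 min or 24 h. Organs minced, blotted free of blood and counted for radioiodine. Lines with "per g" are % administered dose per gram ± SEM.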

Rattus norvegicus [2] = test: Biodistribution in Rat liver after 5 minutes of iv administration; type: ADME, organism-based; conditions: in vivo; in short: as §1
Rattus norvegicus [3] = test: Biodistribution in Rat lung after 24 hours of iv administration; type: ADME, organism-based; conditions: in vivo; in short: as §1
Rattus norvegicus [4] = test: Biodistribution in Rat lung after 5 minutes of iv administration; type: ADME, organism-based; conditions: in vivo; in short: as §1
Rattus norvegicus [5] = test: Biodistribution in Rat blood after 24 hours of iv administration; type: ADME, organism-based; conditions: in vivo; in short: as §1
Rattus norvegicus [6] = test: Biodistribution in Rat blood after 30 minutes of iv administration; type: ADME, organism-based; conditions: in vivo, 0.5 h; in short: as §1
Rattus norvegicus [7] = test: Biodistribution in Rat blood after 5 minutes of iv administration; type: ADME, organism-based; conditions: in vivo; in short: as §1
Rattus norvegicus [8] = test: Biodistribution in Rat heart after 24 hours of iv administration; type: ADME, organism-based; conditions: in vivo; in short: as §1
Rattus norvegicus [9] = test: Biodistribution in Rat heart after 30 minutes of iv administration; type: ADME, organism-based; conditions: in vivo, 0.5 h; in short: as §1
Rattus norvegicus [10] = test: Biodistribution in Rat heart after 5 minutes of iv administration; type: ADME, organism-based; conditions: in vivo; in short: as §1
Rattus norvegicus [11] = test: Biodistribution in Rat liver after 24 hours of iv administration; type: ADME, organism-based; conditions: in vivo; in short: as §1
Rattus norvegicus [12] = test: (§2) Biodistribution in Rat liver after 30 minutes of iv administration; type: ADME, organism-based; conditions: in vivo, 0.5 h; in short: as §1
Rattus norvegicus [13] = test: as §2; type: ADME, organism-based; conditions: in vivo, 0.5 h; in short: as §1; remark: listed apart in the source
Rattus norvegicus [14] = test: Compound was evaluated for the lipid soluble radioactivity extracted from rat liver at 0.5 hr after intravenous administration.; type: functional
In short: (§3)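 Liver and plasma taken 0.5 or 24 h after iv dosing of 125I-labeled compound in rats (n = 3-5). Extracted by a modified Folch procedure; value is % lipid (CHCl3/MeOH)-extractable radioactivity ± SEM. Extracts run on TLC in hexane/ethyl acetate 5:2 against unlabeled standard, then 1-cm strips counted to give % parent compound.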

Rattus norvegicus [15] = test: Compound was evaluated for the lipid soluble radioactivity extracted from rat plasma at 0.5 hr after intravenous administration.; type: functional; in short: as §3
Rattus norvegicus [16] = test: Liver radioactivity after iv administration of compound (30 min) in rats; type: functional, organism-based
In short: (§4)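 Rats (3-5 per time point) dosed iv with about 5-30 μCi (9-83 μg) of 125I-labeled compound in saline containing Tween-20. Killed by exsanguination under ether at 5 min, 30 min or 24 h. Liver removed, minced, blotted and counted. Values are % administered dose per organ, based on each animal's actual liver weight, ± SEM.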

Rattus norvegicus [17] = test: Liver radioactivity after iv administration of compound (5 min) in rats; type: functional, organism-based; in short: as §4
Rattus norvegicus [18] = test: Compound (125I labeled) was evaluated for the total radioactivity in albumin 5 min after intravenous administration.; type: functional; set-up: concentration or dose not given beside the values
In short: (§5)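 Rat plasma taken 5 or 30 min after iv dosing of 125I-labeled compound (saline/Tween-20) and run on polyacrylamide gel electrophoresis. Gels sectioned and each section gamma-counted. Radioactivity in each band (stacking gel, lipoproteins, albumin, below-albumin) is given as % of total radioactivity applied to the gel.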

Rattus norvegicus [19] = test: Evaluated for the total radioactivity in below albumin at 30 min after intravenous administration.; type: functional; in short: as §5
Rattus norvegicus [20] = test: Compound (125I labeled) was evaluated for the total radioactivity in high-density lipoprotein 5 min after intravenous administration.; type: functional; in short: as §5
Rattus norvegicus [21] = test: Compound (125I labeled) was evaluated for the total radioactivity in high-density lipoprotein, at 30 min after intravenous administration.; type: functional; in short: as §5
Rattus norvegicus [22] = test: Compound (125I labeled) was evaluated for the total radioactivity in low-density lipoprotein 5 min after intravenous administration.; type: functional; set-up: concentration or dose not given beside the values; in short: as §5
Rattus norvegicus [23] = test: Compound (125I labeled) was evaluated for the total radioactivity in low-density lipoprotein, at 30 min after intravenous administration.; type: functional; in short: as §5
Rattus norvegicus [24] = test: Compound (125I labeled) was evaluated for the total radioactivity in stacking gel 5 min after intravenous administration.; type: functional; in short: as §5
Rattus norvegicus [25] = test: Compound (125I labeled) was evaluated for the total radioactivity in stacking gel at 30 min after intravenous administration.; type: functional; in short: as §5
Rattus norvegicus [26] = test: Compound (125I labeled) was evaluated for the total radioactivity in albumin at 30 min after intravenous administration.; type: functional; set-up: concentration or dose not given beside the values; in short: as §5
Rattus norvegicus [27] = test: (§6) Biodistribution in Rat liver after 30 minutes of iv administration; per g of tissue; type: ADME, organism-based; conditions: in vivo, 0.5 h; in short: as §1
Rattus norvegicus [28] = test: Biodistribution in Rat lung after 24 hours of iv administration; per g of tissue; type: ADME, organism-based; conditions: in vivo; in short: as §1
Rattus norvegicus [29] = test: Biodistribution in Rat lung after 30 minutes of iv administration; per g of tissue; type: ADME, organism-based; conditions: in vivo, 0.5 h; in short: as §1
Rattus norvegicus [30] = test: Biodistribution in Rat lung after 5 minutes of iv administration; per g of tissue; type: ADME, organism-based; conditions: in vivo; in short: as §1
Rattus norvegicus [31] = test: Biodistribution in Rat blood after 24 hours of iv administration; per g of tissue; type: ADME, organism-based; conditions: in vivo; in short: as §1
Rattus norvegicus [32] = test: Biodistribution in Rat blood after 5 minutes of iv administration; per g of tissue; type: ADME, organism-based; conditions: in vivo; in short: as §1
Rattus norvegicus [33] = test: Biodistribution in Rat heart after 24 hours of iv administration; per g of tissue; type: ADME, organism-based; conditions: in vivo; in short: as §1
Rattus norvegicus [34] = test: Biodistribution in Rat heart after 30 minutes of iv administration; per g of tissue; type: ADME, organism-based; conditions: in vivo, 0.5 h; in short: as §1
Rattus norvegicus [35] = test: Biodistribution in Rat heart after 5 minutes of iv administration; per g of tissue; type: ADME, organism-based; conditions: in vivo; in short: as §1
Rattus norvegicus [36] = test: Biodistribution in Rat liver after 24 hours of iv administration; per g of tissue; type: ADME, organism-based; conditions: in vivo; in short: as §1
Rattus norvegicus [37] = test: as §6; type: ADME, organism-based; conditions: in vivo, 0.5 h; in short: as §1; remark: listed apart in the source
Rattus norvegicus [38] = test: Compound was evaluated for the lipid soluble radioactivity extracted from rat plasma at 24 hr after intravenous administration.; type: functional; in short: as §3
Rattus norvegicus [39] = test: Compound was evaluated for the lipid soluble radioactivity extracted from rat liver at 24 hr after intravenous administration.; type: functional; in short: as §3
Rattus norvegicus [40] = test: Liver radioactivity after iv administration of compound (24 h) in rats; type: functional, organism-based; in short: as §4
Rattus norvegicus [41] = test: Biodistribution in Rat liver after 5 minutes of iv administration; per g of tissue; type: ADME, organism-based; conditions: in vivo; in short: as §1
Rattus norvegicus [42] = test: Biodistribution in Rat blood after 30 minutes of iv administration; per g of tissue; type: ADME, organism-based; conditions: in vivo, 0.5 h; in short: as §1

Row | Biodistribution (Rattus norvegicus [1]) [%] | Biodistribution (Rattus norvegicus [2]) | Biodistribution (Rattus norvegicus [3]) [%] | Biodistribution (Rattus norvegicus [4]) [%] | Biodistribution (Rattus norvegicus [5]) [%] | Biodistribution (Rattus norvegicus [6]) [%] | Structure (SMILES) | Extracted (Rattus norvegicus [14]) [%] | Parent compound (Rattus norvegicus [14]) [%] | Parent compound (Rattus norvegicus [15]) [%] | Radioactivity (Rattus norvegicus [16]) | Radioactivity (Rattus norvegicus [17]) | Total radioactivity (Rattus norvegicus [18]) [%] | Total radioactivity (Rattus norvegicus [19]) | Total radioactivity (Rattus norvegicus [20]) [%] | Total radioactivity (Rattus norvegicus [21]) [%] | Total radioactivity (Rattus norvegicus [22]) [%] | Total radioactivity (Rattus norvegicus [23]) [%] | Total radioactivity (Rattus norvegicus [24]) [%] | Total radioactivity (Rattus norvegicus [25]) [%] | Total radioactivity (Rattus norvegicus [26]) [%] | other results
1 | 0.67 | 0.6% and 6.94% | 0.09 | 1.13 | 0.07 | 0.91 | Nc1c(I)cc(I)c(CCCCCCCCCCCC(=O)OCC(COC(=O)CCCCCCCCCCCc2c(I)cc(I)c(N)c2I)OC(=O)CCCCCCCCCCCc2c(I)cc(I)c(N)c2I)c1I | 76.5 | 68.8 | 24.1 | 45.7 | 53.8 | 30.2 | 5.5% and 12.6% | 27.2 | 33.6 | 12.7 | 6.2 | 24.4 | 5.8 | 40.6 | Biodistribution (Rattus norvegicus [7]): 1.46%; Biodistribution (Rattus norvegicus [8]): 0.05%; Biodistribution (Rattus norvegicus [9]): 0.65%; Biodistribution (Rattus norvegicus [10]): 2.67%; Biodistribution (Rattus norvegicus [11]): 0.1% and 0.71%; Biodistribution (Rattus norvegicus [12]): 5.24%; Biodistribution (Rattus norvegicus [13]): 5.24%
2 | – | – | – | – | – | – | CCCCCCCCCCCCCCCC(=O)OC(COC(=O)C(CC)Cc1c(I)cc(I)c(N)c1I)COC(=O)C(CC)Cc1c(I)cc(I)c(N)c1I (stereo not drawn) | 88.4 | 86 | 82.6 | 30.2 | 18.4 | 3.2 | 0.1% and 0.3% | 55.1 | 59.7 | 35.4 | 29.7 | 6.2 | 6.8 | 3.4 | Biodistribution (Rattus norvegicus [27]): 4.54%; Biodistribution (Rattus norvegicus [28]): 0.33%; Biodistribution (Rattus norvegicus [29]): 1.1%; Biodistribution (Rattus norvegicus [30]): 1.49%; Biodistribution (Rattus norvegicus [31]): 0.54%; Biodistribution (Rattus norvegicus [32]): 7.44%; Biodistribution (Rattus norvegicus [33]): 0.21%; Biodistribution (Rattus norvegicus [34]): 0.66%; Biodistribution (Rattus norvegicus [35]): 0.87%; Biodistribution (Rattus norvegicus [36]): 0.26% and 0.33%; Biodistribution (Rattus norvegicus [37]): 4.54%; Extracted (Rattus norvegicus [38]): 82.1%; Parent compound (Rattus norvegicus [38]): 77.4%; Extracted (Rattus norvegicus [39]): 93.9%; Parent compound (Rattus norvegicus [39]): 91.7%; Extracted (Rattus norvegicus [15]): 86%; Radioactivity (Rattus norvegicus [40]): 52.1; Biodistribution (Rattus norvegicus [41]): 0.84% and 2.9%; Biodistribution (Rattus norvegicus [42]): 5.17%
3 | 0.94 | 0.52% and 6.68% | 0.07 | 1.08 | 0.06 | 2.1 | Nc1c(I)cc(I)c(CCCCCCCCCCCCCCCCC(=O)OCC(COC(=O)CCCCCCCCCCCCCCCCc2c(I)cc(I)c(N)c2I)OC(=O)CCCCCCCCCCCCCCCCc2c(I)cc(I)c(N)c2I)c1I | 50.7 | 15.1 | 29.2 | 38.8 | 54.4 | 20.3 | 7.1% and 6.8% | 32.7 | 28.1 | 32.2 | 15.1 | 6.4 | 3.8 | 46.2 | Biodistribution (Rattus norvegicus [7]): 4.14%; Biodistribution (Rattus norvegicus [8]): 0.03%; Biodistribution (Rattus norvegicus [9]): 0.92%; Biodistribution (Rattus norvegicus [10]): 0.74%; Biodistribution (Rattus norvegicus [11]): 0.14% and 0.44%; Biodistribution (Rattus norvegicus [12]): 5.28%; Biodistribution (Rattus norvegicus [13]): 5.28%; Extracted (Rattus norvegicus [38]): 54.2%; Parent compound (Rattus norvegicus [38]): 20.2%; Extracted (Rattus norvegicus [39]): 73.4%; Parent compound (Rattus norvegicus [39]): 9.5%; Extracted (Rattus norvegicus [15]): 70.1%; Radioactivity (Rattus norvegicus [40]): 3
